Assay [1] addresses T1, 5-hydroxytryptamine receptor 3A (Homo sapiens) (UniProt P46098).
T1 sequence (whole entry): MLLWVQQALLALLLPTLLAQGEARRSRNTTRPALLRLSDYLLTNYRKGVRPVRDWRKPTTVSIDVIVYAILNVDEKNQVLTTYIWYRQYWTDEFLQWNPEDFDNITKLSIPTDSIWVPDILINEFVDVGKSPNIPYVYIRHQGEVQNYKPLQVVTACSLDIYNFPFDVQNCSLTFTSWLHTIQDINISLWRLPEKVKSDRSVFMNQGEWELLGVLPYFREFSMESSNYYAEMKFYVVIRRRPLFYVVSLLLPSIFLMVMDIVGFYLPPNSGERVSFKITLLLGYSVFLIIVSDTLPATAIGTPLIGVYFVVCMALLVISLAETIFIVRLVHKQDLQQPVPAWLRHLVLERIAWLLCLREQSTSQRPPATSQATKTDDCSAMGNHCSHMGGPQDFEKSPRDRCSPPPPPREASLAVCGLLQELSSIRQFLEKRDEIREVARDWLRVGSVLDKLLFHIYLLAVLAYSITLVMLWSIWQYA
As to the kind of experiment: Binding affinity to human 5HT3 receptor at 10 uM by radioligand binding assay.

Assay [2] deals with T2, Neuronal acetylcholine receptor subunit alpha-7 (Rattus norvegicus, UniProt Q05941). The experiment in a line: Agonist activity at rat alpha7 nAchR expressed in Xenopus oocyte. It counts as functional.
In assay [3] the target is T3, Neuronal acetylcholine receptor subunit alpha-7 (Homo sapiens, UniProt P36544). As to the kind of experiment: Intrinsic activity at human alpha7 nAChR expressed in Xenopus oocytes relative to acetylcholine. Particulars: Oocyte. Format: cell-based.
Assay [4] deals with T3, Neuronal acetylcholine receptor subunit alpha-7. The experiment in a line: Partial agonist activity at human alpha7 nAChR expressed in GH4C1 cells relative to acetylcholine. It counts as functional, cell-based, GH4-C1.
The target is the same in assay [5]. The experiment in a line: Intrinsic activity at human alpha7 nAChR expressed in GH4C1 cells relative to acetylcholine. It counts as cell-based. Particulars: GH4-C1.
Assay [6] has the same target. The experiment in a line: Binding affinity to alpha7 nAChR.
The target is the same in assay [7]. The experiment in a line: Agonist activity at alpha7 nAChR at 32 uM. It counts as functional.
For assay [8], the target named is T4, 5-hydroxytryptamine receptor 3A (Homo sapiens, UniProt P46098).
T4 sequence (P46098 whole entry): T1 sequence (whole entry)
The experiment in a line: Binding affinity to 5HT3 receptor.

Assay [9] has as its target T3, Neuronal acetylcholine receptor subunit alpha-7. The experiment in a line: Agonist activity at human alpha7 nAChR expressed in Xenopus oocytes relative to acetylcholine. It counts as functional, cell-based. The settings on record: Oocyte.
Assay [10] has the same target. As to the kind of experiment: Agonist activity at human alpha7 nAChR expressed in Xenopus oocyte. Format: functional.
For assay [11], the target named is T2, Neuronal acetylcholine receptor subunit alpha-7. As to the kind of experiment: Binding affinity to alpha7 nAChR in rat hippocampal membranes. Format: cell membranes, Hippocampus.
For assay [12], the target named is T3, Neuronal acetylcholine receptor subunit alpha-7. The experiment in a line: Agonist activity at alpha7 nAChR. It counts as functional.
For assay [13], the target named is T5, Neuronal acetylcholine receptor; alpha4/beta2 (Homo sapiens, UniProt P17787+P43681). The experiment in a line: Binding affinity to alpha4beta2 nAChR. It counts as protein-complex assay.
Assay [14] has as its target T3, Neuronal acetylcholine receptor subunit alpha-7. As to the kind of experiment: Binding affinity to human alpha7 nAchR.
The species named for assay [15] is Rattus norvegicus. As to the kind of experiment: Procognitive effect in rat assessed as spartial reference memories by novel object recognition test. The settings on record: read-out: MED. Format: functional.
Assay [16] deals with Neuronal acetylcholine receptor subunit alpha-7 (Macaca mulatta, UniProt Q866A2). The experiment in a line: Agonist activity at wild type monkey alpha7 nAChR by whole cell patch clamp assay. It counts as functional.
In assay [17] the test system is Rattus norvegicus. As to the kind of experiment: Sensory gating restoration in phencyclidine-induced impairment ip dosed rat schizophrenia model. It counts as functional. The settings on record: read-out: MED. In outline: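 Young and aged rats with phencyclidine-induced impairment, a model of sensory gating restoration in schizophrenia. Intraperitoneal dosing. Reported as minimum effective dose (MED), in mg/kg ip.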

The target of assay [18] is T3, Neuronal acetylcholine receptor subunit alpha-7. The experiment in a line: Agonist activity at human alpha7 nAChR expressed in QM7 cells. Format: functional, cell-based.
In assay [19] the target is T4, 5-hydroxytryptamine receptor 3A. The experiment in a line: Antagonist activity at 5HT3 receptor expressed in Xenopus oocyte. It counts as functional.
Assay [20] concerns the target Neuronal acetylcholine receptor subunit alpha-7 (Macaca mulatta) (UniProt Q866A2). The experiment in a line: Agonist activity at wild type monkey alpha7 nAChR by whole cell patch clamp assay relative to control. It counts as functional.
Assay [21] addresses T3, Neuronal acetylcholine receptor subunit alpha-7. The experiment in a line: Partial agonist activity at human alpha7 nAChR by whole cell patch clamp assay relative to acetylcholine. It counts as functional. Put shortly:
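Human α7 nAChR expressed in Xenopus oocytes and in QM7 cells. Whole-cell patch-clamp recording. Agonist efficacy is given as % of the acetylcholine response, and EC50 is derived per expression system.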

In assay [22] the test system is Rattus norvegicus. The experiment in a line: Procognitive effect in po dosed rat assessed as episodic memories by novel object recognition test. It counts as functional. Particulars: read-out: MED. In outline: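 Rats dosed orally (po) in a novel object recognition test of episodic memory. Reported as minimum effective dose (MED), in mg/kg.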
For assay [23], the target named is 5-hydroxytryptamine receptor 3A (Mus musculus) (UniProt P23979). As to the kind of experiment: Antagonist activity at 5HT3 receptor expressed in N1E115 cells.
The target of assay [24] is T4, 5-hydroxytryptamine receptor 3A. The experiment in a line: Inhibition of 5HT3 receptor.
In assay [25] the target is T2, Neuronal acetylcholine receptor subunit alpha-7. As to the kind of experiment: Displacement of [3H]-MLA from alpha7 nAChR in rat brain membranes. Format: cell membranes.
Assay [26] is filed under the species Rattus norvegicus. The experiment in a line: Procognitive effect in rat assessed as working memories by novel object recognition test. The settings on record: read-out: MED. It counts as functional.
Assay [27] concerns the target T3, Neuronal acetylcholine receptor subunit alpha-7. As to the kind of experiment: Agonist activity at human alpha7 nAChR relative to control. It counts as functional.
Assay [28] shares this target. As to the kind of experiment: Agonist activity at human alpha7 nAChR. It counts as functional.
Assay [29] has as its target T5, Neuronal acetylcholine receptor; alpha4/beta2. As to the kind of experiment: Binding affinity to human alpha4beta2 nAChR. Format: protein-complex assay.
Assay [30] deals with T4, 5-hydroxytryptamine receptor 3A. As to the kind of experiment: Binding affinity to human 5HT3A receptor.
Assay [31] has as its target T1, 5-hydroxytryptamine receptor 3A (Homo sapiens). The experiment in a line: Agonist activity at human 5HT3A at 100 uM relative to control. It counts as functional.
The test system of assay [32] is Rattus norvegicus. The experiment in a line: Cognitive enhancing effect in po dosed rat short-term working memory by novel object recognition paradigm. It counts as functional. Particulars: read-out: MED.
Assay [33] relates to Rattus norvegicus. As to the kind of experiment: Reversal of apomorphine-induced prepulse inhibition in po dosed rat. Format: functional. Particulars: read-out: MED. In outline:
(§1)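 Prepulse inhibition disrupted by apomorphine in mice and in rats. Test drug given orally. Reversal reported as minimum effective dose (MED), in mg/kg po.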

Assay [34] addresses T6, 5-hydroxytryptamine receptor 3A (Mus musculus) (UniProt P23979).
T6 sequence (whole entry): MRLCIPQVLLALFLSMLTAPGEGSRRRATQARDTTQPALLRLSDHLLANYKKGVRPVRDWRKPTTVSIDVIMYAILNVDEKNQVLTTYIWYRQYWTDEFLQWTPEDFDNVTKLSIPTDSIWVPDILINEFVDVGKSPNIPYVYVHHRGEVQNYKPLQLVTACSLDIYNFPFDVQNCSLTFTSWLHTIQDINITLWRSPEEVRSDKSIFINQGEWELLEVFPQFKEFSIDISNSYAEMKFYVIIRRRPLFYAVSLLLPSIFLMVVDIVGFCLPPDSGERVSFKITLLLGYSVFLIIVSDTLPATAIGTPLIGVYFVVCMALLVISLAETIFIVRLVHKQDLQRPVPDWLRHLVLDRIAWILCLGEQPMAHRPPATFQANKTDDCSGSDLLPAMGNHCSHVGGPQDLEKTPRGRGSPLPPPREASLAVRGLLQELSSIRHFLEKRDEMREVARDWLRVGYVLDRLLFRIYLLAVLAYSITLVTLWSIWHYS
The experiment in a line: Binding affinity to mouse 5HT3 receptor at 10 uM by radioligand binding assay.

Assay [35] can be described thus: Inhibition of sodium channel site 2.
Assay [36] is described as follows: Inhibition of non-selective opioid receptor.
Assay [37] concerns Mus musculus. The experiment in a line: Reversal of apomorphine-induced prepulse inhibition in po dosed mouse. Format: functional. The settings on record: read-out: MED. In outline: as §1

T2 sequence (Q05941 whole entry): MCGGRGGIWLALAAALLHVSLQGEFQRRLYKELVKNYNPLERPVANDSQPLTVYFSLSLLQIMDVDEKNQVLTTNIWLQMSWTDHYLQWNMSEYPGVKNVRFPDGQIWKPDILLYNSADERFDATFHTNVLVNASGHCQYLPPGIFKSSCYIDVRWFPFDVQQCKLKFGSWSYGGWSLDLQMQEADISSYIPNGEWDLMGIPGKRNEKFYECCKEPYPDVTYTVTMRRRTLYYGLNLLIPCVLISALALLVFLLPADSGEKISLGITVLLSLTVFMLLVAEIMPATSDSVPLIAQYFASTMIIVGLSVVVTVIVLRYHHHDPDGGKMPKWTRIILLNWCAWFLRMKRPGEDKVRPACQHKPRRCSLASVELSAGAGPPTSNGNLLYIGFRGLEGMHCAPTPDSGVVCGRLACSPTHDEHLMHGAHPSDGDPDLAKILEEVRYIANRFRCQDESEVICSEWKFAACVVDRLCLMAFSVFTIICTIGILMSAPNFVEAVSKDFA
T3 sequence (P36544 whole entry): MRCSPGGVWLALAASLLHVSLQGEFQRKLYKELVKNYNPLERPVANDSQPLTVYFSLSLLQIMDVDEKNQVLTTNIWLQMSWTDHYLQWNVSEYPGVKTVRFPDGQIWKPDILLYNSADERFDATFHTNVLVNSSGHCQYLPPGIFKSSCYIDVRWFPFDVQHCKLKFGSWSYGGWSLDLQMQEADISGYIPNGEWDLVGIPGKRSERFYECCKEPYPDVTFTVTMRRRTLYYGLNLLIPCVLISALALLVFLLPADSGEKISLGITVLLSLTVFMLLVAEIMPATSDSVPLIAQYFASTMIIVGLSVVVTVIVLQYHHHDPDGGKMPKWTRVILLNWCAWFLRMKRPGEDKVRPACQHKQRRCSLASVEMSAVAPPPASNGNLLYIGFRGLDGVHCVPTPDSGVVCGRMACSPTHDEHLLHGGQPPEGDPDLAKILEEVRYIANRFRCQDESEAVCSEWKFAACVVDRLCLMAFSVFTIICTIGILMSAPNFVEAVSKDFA
T5 sequence (P17787 whole entry): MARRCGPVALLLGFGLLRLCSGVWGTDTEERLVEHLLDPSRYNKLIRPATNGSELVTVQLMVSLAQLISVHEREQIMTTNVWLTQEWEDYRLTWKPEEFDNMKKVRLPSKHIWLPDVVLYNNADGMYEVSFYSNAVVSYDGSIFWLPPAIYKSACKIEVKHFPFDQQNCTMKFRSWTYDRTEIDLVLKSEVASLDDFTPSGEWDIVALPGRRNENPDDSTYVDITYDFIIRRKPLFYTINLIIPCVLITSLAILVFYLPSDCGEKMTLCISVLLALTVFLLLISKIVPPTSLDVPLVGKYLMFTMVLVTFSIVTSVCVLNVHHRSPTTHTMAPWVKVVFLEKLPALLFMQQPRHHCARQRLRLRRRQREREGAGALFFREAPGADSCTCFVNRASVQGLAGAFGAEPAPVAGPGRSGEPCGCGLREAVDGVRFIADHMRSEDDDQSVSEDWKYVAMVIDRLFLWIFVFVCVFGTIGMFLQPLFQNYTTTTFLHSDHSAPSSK
T5 sequence (P43681 whole entry): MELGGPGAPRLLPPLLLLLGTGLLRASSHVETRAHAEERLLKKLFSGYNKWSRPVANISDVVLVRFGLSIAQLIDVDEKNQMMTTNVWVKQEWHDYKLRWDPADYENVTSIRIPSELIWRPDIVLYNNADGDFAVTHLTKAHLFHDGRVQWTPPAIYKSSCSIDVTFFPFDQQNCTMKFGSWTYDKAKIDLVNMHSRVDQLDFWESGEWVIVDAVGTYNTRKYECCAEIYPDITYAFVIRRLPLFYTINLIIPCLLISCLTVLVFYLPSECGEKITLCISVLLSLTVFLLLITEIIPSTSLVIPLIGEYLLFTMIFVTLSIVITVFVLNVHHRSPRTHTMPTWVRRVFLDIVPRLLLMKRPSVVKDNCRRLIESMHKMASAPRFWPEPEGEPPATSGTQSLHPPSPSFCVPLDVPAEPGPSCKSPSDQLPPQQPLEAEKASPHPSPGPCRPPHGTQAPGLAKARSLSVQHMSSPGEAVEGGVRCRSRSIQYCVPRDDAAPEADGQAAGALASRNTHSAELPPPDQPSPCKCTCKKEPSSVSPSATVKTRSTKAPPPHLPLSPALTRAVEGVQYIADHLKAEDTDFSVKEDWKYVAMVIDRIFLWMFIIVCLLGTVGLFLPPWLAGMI
Chain of Neuronal acetylcholine receptor subunit alpha-7 (Macaca mulatta, UniProt Q866A2) (Q866A2 whole entry): as the sequence (P36544 whole entry) above, with P5Q, N193S, R208K, V395M, V398A counted along it
Chain of Neuronal acetylcholine receptor subunit alpha-7 (Macaca mulatta) (Q866A2 whole entry): as the sequence (P36544 whole entry) above, with P5Q, N193S, R208K, V395M, V398A counted along it

For the molecule `O=C1NC[C@@]2(CN3CCC2CC3)O1`, the inhibition in assay [1] came to 2.5%. In [2], this molecule returned an EC50 of 21000 nM.
`O=C(Oc1ccc(Br)cc1)N1CCN2CCC1CC2` [SSR180711] displayed an inhibition in assay [1] of less than 50%. Further, the Intrinsic activity in assay [3] worked out at 51%; in assay [5] it was 36%. Besides, the EC50 in assay [4] was found to be 900 nM.
`O=C1O[C@]2(CN3CCC2CC3)CN1c1ccc(Cl)s1` came in with a Ki in assay [6] of 9 nM.
Turning to `O=C(Oc1ccccc1)N1CCN2CCC1CC2`, in assay [7], the Activity came out at 99%. Moreover, the Ki in assay [6] came to 739 nM; in assay [8] it was 3990 nM.
Turning to `c1cncc(C2CCC3CCN2CC3)c1` (stereo not given), the Emax in [9] worked out at 100%. This molecule also had an EC50 in [10] of 440 nM. In assay [1], this molecule gave an inhibition of less than 50%. Affinity in assay [11] was put at a Ki of 11 nM.
In [6], `O=C1O[C@]2(CN3CCC2CC3)CN1c1cc2ccccc2s1` displayed a Ki of 75 nM.
Consider `O=C(N[C@H]1CN2CCC1CC2)c1cc(Cl)cc2c1OCC2`, for which the Ki in assay [8] came out at 1 nM.
In [12], `O=C(NCCCCN1CCCCC1)Nc1ccc(-c2cccnc2)cc1` had an EC50 of 120 nM.
In the case of `CN1CC2CN(c3ccc(-c4ccc5[nH]ccc5c4)nn3)CC2C1` (stereo not given), the EC50 in assay [12] amounted to 320 nM. For the same molecule, the Ki was more than 20000 nM in [13] and 0.24 nM in assay [6].
For `O=C(N[C@@H]1CN2CCC1CC2)c1n[nH]c2ccccc12` [FACINICLINE], the Ki in [14] came out at 6 nM; in assay [24], 2 nM; in [25] it was 10 nM. Further, the EC50 amounted to 800 nM in [10], 400 nM in [16] and 7700 nM in [18]. In addition, the minimal effective dose in assay [15] is 1 mg/kg; in [17], 0.03 mg/kg; in [22], 1 mg/kg; in [26] it was 1 mg/kg. For the same molecule, the values for the IC50 in assay [19] and in assay [23] were 2.8 nM and 32.7 nM, respectively. For the same molecule, in assay [20], the Emax was 67%. For the same molecule, in assay [21], the Activity was 63%.
For the molecule `c1cnc2c(c1)C[C@@]1(CN3CCC1CC3)O2` [AZD0328], the Emax in [27] is 58%. The same molecule displayed an EC50 in [28] of 340 nM. In addition, the Ki in assay [29] was determined as 140 nM; in assay [30], 12 nM.
In assay [12], `Cc1nc2nc(N3CCN4CCC3CC4)oc2cc1Cl` registered an EC50 of 160 nM. The Ki in assay [6] was found to be 3.2 nM; in assay [8] it was 244 nM.
`O=C(N[C@H]1CN2CCC1CC2)c1ccc2cc[nH]c2c1`: in [12], a half-maximal effect (EC50) was put at 100 nM.
As to `O=C1O[C@]2(CN3CCC2CC3)CN1c1cccs1`, the Ki in assay [6] is 80 nM.
The molecule `O=C(N[C@H]1CN2CCC1CC2)c1ccc2occc2c1` gave an EC50 in assay [12] of 43 nM. The same molecule gave an IC50 in [24] of 580 nM. Further, the values for the Ki in [6] and in [8] were 1.6 nM and 663 nM, respectively.
Regarding `O=C(N[C@@H]1C2CCN(CC2)[C@H]1Cc1cccnc1)c1cc2ccccc2o1` [BRADANICLINE], the Emax in assay [9] was determined as 100%; in assay [31], 15%. The minimal effective dose in [32], in assay [33] and in assay [37] was 0.3 mg/kg throughout. Also, the inhibition in assay [1] turned out to be 25%; in [34], 59%; in assay [35] (concentration not given here), 79%; in assay [36] (concentration not given here), 58%. The Ki in assay [35] and in assay [36] was 13000 nM in each case.
For the molecule `c1ccc(-c2ccc(N3CC4CNCC4C3)cn2)cc1` (stereo not given), the Ki amounted to 96 nM in assay [13] and 8.4 nM in [6].

The record behind these values is ChEMBL document CHEMBL2151039, “Discovery and development of α7 nicotinic acetylcholine receptor modulators” (J Med Chem, 2011).
